Here are results for one compound from ChEMBL document CHEMBL3734686, “Synthesis, Photophysical Properties, and Biological Evaluation of trans-Bisthioglycosylated Tetrakis(fluorophenyl)chlorin for Photodynamic Therapy” (J Med Chem, 2015).

Data set [1] relates to Spleen. Kind of data set: Drug uptake in BALB/c mouse spleen implanted with mouse 4T1 cells assessed per gram of tissue at 0.18 mg/kg, ip after 24 hrs by HPLC-based fluorescence analysis. In kind it is ADME, organism-based. Particulars: in vivo. The method, boiled down: (§1)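 Female BALB/c mice with 4T1 cells (1 × 10^6 in HBSS) implanted in left rear thigh; single i.p. dose, 7 in ethanol/PEG400/H2O (2/3/5) with 0.1% DMSO, mono-L-aspartyl chlorin e6 in saline; kept dark until sacrifice. Tissues washed, frozen, homogenized in CH3OH/DMSO/H2O (32/8/1), centrifuged 2300×g; supernatant analysed by HPLC with fluorescence detection; three animals per time point.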

The test system of data set [2] is Heart. Kind of data set: Drug uptake in BALB/c mouse heart implanted with mouse 4T1 cells assessed per gram of tissue at 0.18 mg/kg, ip after 72 hrs by HPLC-based fluorescence analysis. In kind it is ADME, organism-based. The settings on record: in vivo. The method, boiled down:
(§2)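 Female BALB/c mice bearing 4T1 thigh tumours received an i.p. dose in ethanol/PEG400/H2O (2/3/5) with 0.1% DMSO, or in saline, and were kept dark until killed. Tissues were weighed (100 mg), homogenised in CH3OH/DMSO/H2O (32/8/1) and centrifuged twice at 2300×g at 4°C. Supernatants were analysed by HPLC with fluorescence detection (λex 404/λem 654 nm or λex 400/λem 666 nm). n = 3 per time point.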

The next data set concerns Zone of skin. Kind of data set: Drug uptake in BALB/c mouse skin implanted with mouse 4T1 cells assessed per gram of tissue at 0.18 mg/kg, ip after 12 hrs by HPLC-based fluorescence analysis. Type of data set: ADME, organism-based. The settings on record: in vivo. The method, boiled down: as §1
A short description of data set [3]: Drug uptake in nucleus of human Hela cells at 0.5 uM preincubated for 24 hrs followed by MitoTracker Green FM addition for 30 mins by CSLM analysis. Particulars: 0.5 h. Type of data set: ADME, cell-based. In short, it runs like this: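 HeLa cells (1 × 10^4) plated 24 h, incubated 24 h with 0.5 µM final photosensitizer (1% DMSO), washed, stained 30 min with 250 nM MitoTracker Green FM in HBSS at 37°C, fixed in 4% paraformaldehyde. Confocal imaging: red λex 488/λem 650 nm; green λex 488/λem 505–530 nm.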

Data set [4] concerns Spleen. Kind of data set: Drug uptake in BALB/c mouse spleen implanted with mouse 4T1 cells assessed per gram of tissue at 0.18 mg/kg, ip after 6 hrs by HPLC-based fluorescence analysis. Particulars: in vivo. Type of data set: ADME, organism-based. In short, it runs like this:
as §1

The subject of the next data set is Lung. Kind of data set: Drug uptake in BALB/c mouse lung implanted with mouse 4T1 cells assessed per gram of tissue at 0.18 mg/kg, ip after 12 hrs by HPLC-based fluorescence analysis. The settings on record: in vivo. Type of data set: ADME, organism-based. The method, boiled down:
as §2

A further data set relates to Urinary bladder. Kind of data set: Drug uptake in BALB/c mouse bladder implanted with mouse 4T1 cells assessed per gram of tissue at 0.18 mg/kg, ip after 6 hrs by HPLC-based fluorescence analysis. Type of data set: ADME, organism-based. The settings on record: in vivo. In short, it runs like this: as §2
In data set [5] the test system is Kidney. The data set can be described thus: Drug uptake in BALB/c mouse kidney implanted with mouse 4T1 cells assessed per gram of tissue at 0.18 mg/kg, ip after 48 hrs by HPLC-based fluorescence analysis. Type of data set: ADME, organism-based. Particulars: in vivo. The method, boiled down: as §2
The test system of data set [6] is HeLa. The data set can be described thus: Photocytotoxicity against human HeLa cells assessed as cell survival preincubated for 24 hrs followed by irradiation at 16 J/cm2 measured at 24 hrs by WST-8 assay. Type of data set: functional, cell-based. Particulars: light or radiation study. In short, it runs like this:
(§3)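 Cells (5 × 10^3/well) in DMEM with 10% FCS, 24 h at 37°C, 5% CO2; photosensitizer 1–50000 nM (1% DMSO final) for 24 h, washed, fresh medium. Irradiated with 100-W halogen lamp through λ>500 nm or λ>600 nm cutoff filter to 16 J·cm−2; WST-8 absorbance at 450 nm 24 h later, survival normalized to no-drug wells.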

The subject of data set [7] is Heart. The data set can be described thus: Drug uptake in BALB/c mouse heart implanted with mouse 4T1 cells assessed per gram of tissue at 0.18 mg/kg, ip after 12 hrs by HPLC-based fluorescence analysis. Particulars: in vivo. Type of data set: ADME, organism-based. The method, boiled down: as §2
Data set [8] deals with Spleen. The data set can be described thus: Drug uptake in BALB/c mouse spleen implanted with mouse 4T1 cells assessed per gram of tissue at 0.18 mg/kg, ip after 12 hrs by HPLC-based fluorescence analysis. Type of data set: ADME, organism-based. The settings on record: in vivo. In short, it runs like this: as §1
The subject of data set [9] is 4T1. Kind of data set: Drug uptake in mouse 4T1 cells implanted in BALB/c mouse assessed per gram of tissue at 0.18 mg/kg, ip after 48 hrs by HPLC-based fluorescence analysis. Type of data set: ADME, organism-based. The settings on record: in vivo. In short, it runs like this: as §1
For data set [10], the system named is 4T1. The data set can be described thus: Drug uptake in mouse 4T1 cells implanted in BALB/c mouse assessed per gram of tissue at 0.18 mg/kg, ip after 6 hrs by HPLC-based fluorescence analysis. In kind it is ADME, organism-based. The settings on record: in vivo. The method, boiled down: as §1
Data set [11] can be described thus: Photocytotoxicity against human U87 cells assessed as cell survival preincubated for 24 hrs followed by irradiation at 16 J/cm2 measured at 24 hrs by WST-8 assay. Type of data set: functional, cell-based, U-87MG ATCC. Particulars: U-87 MG, light or radiation study. The method, boiled down: as §3
For data set [12], the system named is Kidney. The data set can be described thus: Drug uptake in BALB/c mouse kidney implanted with mouse 4T1 cells assessed per gram of tissue at 0.18 mg/kg, ip after 72 hrs by HPLC-based fluorescence analysis. Type of data set: ADME, organism-based. Particulars: in vivo. The method, boiled down:
as §2

Data set [13] is described as follows: Drug uptake in BALB/c mouse small intestine implanted with mouse 4T1 cells assessed per gram of tissue at 0.18 mg/kg, ip after 48 hrs by HPLC-based fluorescence analysis. Type of data set: ADME, organism-based. The settings on record: in vivo. In short, it runs like this:
as §1

Data set [14] has as its system HeLa. The data set can be described thus: Dark cytotoxicity against human HeLa cells at 0.5 uM assessed as cell survival preincubated for 24 hrs measured by WST-8 assay in absence of photoirradiation. Type of data set: cell-based. In short, it runs like this: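 HeLa cells were seeded at 5 × 10^3 per well in DMEM with 10% FCS and grown for 24 h at 37°C. They were then exposed for 24 h to 0.5 µM photosensitizer (1% DMSO final), washed, and not irradiated. Viability was read 24 h later by WST-8 absorbance at 450 nm and expressed as percent of untreated wells.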
(Tetrazolium dyes change colour on reduction, which living cells bring about.)

The subject of data set [15] is Heart. Kind of data set: Drug uptake in BALB/c mouse heart implanted with mouse 4T1 cells assessed per gram of tissue at 0.18 mg/kg, ip after 48 hrs by HPLC-based fluorescence analysis. Type of data set: ADME, organism-based. Particulars: in vivo. In short, it runs like this: as §2
Data set [16] is described as follows: Induction of reactive oxygen generation assessed as quantum yield of hydroxyl radical generation in O2 saturated PBS containing 1% DMSO under photoirradiation by spectrometry relative to control hematoporphyrin. Type of data set: physicochemical. Particulars: buffer. The method, boiled down:
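Photosensitizer (1.00 µM) with HPF (2.00 µM) in PBS containing 1% DMSO, oxygenated 1 min, irradiated with 100-W halogen lamp through λ>500 nm cutoff filter at 37°C; hematoporphyrin as reference.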

The test system of another data set is Liver. The data set can be described thus: Drug uptake in BALB/c mouse liver implanted with mouse 4T1 cells assessed per gram of tissue at 0.18 mg/kg, ip after 12 hrs by HPLC-based fluorescence analysis. In kind it is ADME, organism-based. The settings on record: in vivo. The method, boiled down:
as §2

A short description of data set [17]: Drug uptake in BALB/c mouse small intestine implanted with mouse 4T1 cells assessed per gram of tissue at 0.18 mg/kg, ip after 12 hrs by HPLC-based fluorescence analysis. Type of data set: ADME, organism-based. The settings on record: in vivo. The method, boiled down:
as §1

The test system of the next data set is Muscle tissue. Kind of data set: Drug uptake in BALB/c mouse muscle implanted with mouse 4T1 cells assessed per gram of tissue at 0.18 mg/kg, ip after 24 hrs by HPLC-based fluorescence analysis. Type of data set: ADME, organism-based. Particulars: in vivo. The method, boiled down: as §2
The next data set has as its system Stomach. The data set can be described thus: Drug uptake in BALB/c mouse stomach implanted with mouse 4T1 cells assessed per gram of tissue at 0.18 mg/kg, ip after 48 hrs by HPLC-based fluorescence analysis. Type of data set: ADME, organism-based. The settings on record: in vivo. In short, it runs like this: as §1
The next data set concerns U-251. The data set can be described thus: Photocytotoxicity against human U251 cells assessed as cell survival preincubated for 24 hrs followed by irradiation at 16 J/cm2 measured at 24 hrs by WST-8 assay. In kind it is functional, cell-based. The settings on record: U-251, light or radiation study. The method, boiled down: as §3

The term EC50 denotes the concentration at which the effect is half-maximal. Consider `CN1CC2C3=N/C(=C(/c4c(F)c(F)c(S[C@@H]5O[C@H](CO)[C@@H](O)[C@H](O)[C@H]5O)c(F)c4F)C4=N/C(=C(/c5c(F)c(F)c(F)c(F)c5F)c5ccc([nH]5)/C(c5c(F)c(F)c(S[C@@H]6O[C@H](CO)[C@@H](O)[C@H](O)[C@H]6O)c(F)c5F)=C5/C=CC(=N5)C3c3c(F)c(F)c(F)c(F)c3F)C=C4)C2C1` (some centres undefined), for which the Drug uptake is 58 ng with Spleen [1]; 3.3 ng in the data set with Heart [2]; 0 ng in the data set on Zone of skin; “Not Active” in data set [3]; 90 ng/g in the data set on Spleen [4]; 30 ng with Lung. Further, the Drug uptake in the data set on Urinary bladder is 90 ng/g; in the data set on Kidney [5], 5 ng; in the data set on Heart [7], 6 ng/g; in the data set with Spleen [8], 55 ng; in the data set on 4T1 [9] it was 1.4 ng/g; in the data set on 4T1 [10], 5 ng. Moreover, the Drug uptake amounted to 13 ng in the data set with Kidney [12]; 9.5 ng/g in [13]; 2.1 ng/g with Heart [15]; 60 ng/g in the data set with Liver; 80 ng in [17]; 1.2 ng with Muscle tissue. In addition, in the data set with Stomach, the Drug uptake was determined as 6 ng. Besides, the EC50 came out at 0.5 nM in the data set with HeLa [6], 0.1 nM in data set [11] and 0.5 nM with U-251. For the same compound, the Activity result in the data set on HeLa [14] is “Non-toxic”. Moreover, the Ratio in data set [16] is reported as 1.2.
